# According to ChEMBL document CHEMBL2331220, “Benzimidazole clubbed with triazolo-thiadiazoles and triazolo-thiadiazines: new anticancer agents” (2013):
# What was measured:
# Type in all cases: functional
# HCC 2998 = assay: Cytotoxicity against human HCC2998 cells after 48 hrs by SRB assay; conditions: HCC 2998, 48 h
# Procedure, shortened: (§1)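 NCI 60-line five-dose screen. Cells were preincubated 24 h at 37 °C under 5% CO2 and 100% humidity, and time-zero plates were TCA-fixed when compound was added. Five 10-fold concentrations (0.01–100) were tested for 48 h. Cells were fixed with cold TCA (final 10%, 60 min, 4 °C), stained with 0.4% SRB for 10 min, and read at 515 nm. GI50, TGI and LC50 came from growth-percentage formulas, with out-of-range values given as > or <.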
# MDA-MB-435 = assay: Cytotoxicity against human MDA-MB-435 cells after 48 hrs by SRB assay; conditions: MDA-MB-435, 48 h; procedure, shortened: as §1
# Malme-3M = assay: Cytotoxicity against human MALME-3M cells after 48 hrs by SRB assay; procedure, shortened: as §1
# 786-0 = assay: Cytotoxicity against human 786-0 cells after 48 hrs by SRB assay; conditions: 786-0, 48 h; procedure, shortened: as §1
# CAKI-1 = assay: Cytotoxicity against human Caki1 cells after 48 hrs by SRB assay; conditions: CAKI-1, 48 h; procedure, shortened: as §1
# HT-29 = assay: Cytotoxicity against human HT-29 cells after 48 hrs by SRB assay; conditions: HT-29, 48 h; procedure, shortened: as §1
# SK-OV-3 = assay: Cytotoxicity against human SKOV3 cells after 48 hrs by SRB assay; conditions: SK-OV-3, 48 h
# Procedure, shortened: (§2)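 NCI 60-line five-dose screen: cells plated, held 24 h at 37 °C, 5% CO₂ before treatment, with a TCA-fixed time-zero plate. Five final concentrations (0.01–100 µM, 10-fold dilutions) for 48 h. Cells fixed with cold TCA (10% final) and stained with 0.4% SRB in 1% acetic acid. Dye dissolved in 10 mM Tris and read at 515 nm. GI₅₀, TGI and LC₅₀ taken from percent-growth curves.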
# HOP-62 = assay: Cytotoxicity against human HOP62 cells after 48 hrs by SRB assay; conditions: HOP-62, 48 h; procedure, shortened: as §1
# SK-MEL-2 = assay: Cytotoxicity against human SK-MEL-2 cells after 48 hrs by SRB assay; conditions: SK-MEL-2, 48 h; procedure, shortened: as §1
# RPMI-8226 = assay: Cytotoxicity against human RPMI8226 cells after 48 hrs by SRB assay; conditions: RPMI-8226, 48 h; procedure, shortened: as §1
# DU-145 = assay: Cytotoxicity against human DU145 cells after 48 hrs by SRB assay; conditions: DU-145, 48 h; procedure, shortened: as §1
# KM12 = assay: Cytotoxicity against human KM12 cells after 48 hrs by SRB assay; conditions: KM12, 48 h; procedure, shortened: as §1
# SW-620 = assay: Cytotoxicity against human SW620 cells after 48 hrs by SRB assay; conditions: SW-620, 48 h; procedure, shortened: as §2
# IGROV-1 = assay: Growth inhibition of human IGROV1 cells at 10 uM after 48 hrs by SRB assay relative to control; conditions: IGROV-1, 48 h, read-out: GI
# Procedure, shortened: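 NCI single-dose primary screen: compound added at 1 × 10⁻⁵ M, cultures incubated 48 h. Protein stained with sulforhodamine B. Result given as percent growth of treated cells relative to untreated controls, where negative values mean cell kill.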
# T47D = assay: Cytotoxicity against human T47D cells after 48 hrs by SRB assay; procedure, shortened: as §2
# SNB-75 = assay: Cytotoxicity against human SNB75 cells after 48 hrs by SRB assay; conditions: SNB-75, 48 h; procedure, shortened: as §2
# U-251 = assay: Cytotoxicity against human U251 cells after 48 hrs by SRB assay; conditions: U-251, 48 h; procedure, shortened: as §2
# NCI-H460 = assay: Cytotoxicity against human NCI-H460 cells after 48 hrs by SRB assay; conditions: NCI-H460, 48 h; procedure, shortened: as §1
# [1] = read-out: LC50 (the source's name)
# [2] = read-out: pLC50 (the source's name) (converted)
structure (smiles),measurement,setting,value
O=C(CCc1nnc2sc(-c3ccc(Cl)cc3Cl)nn12)c1nc2ccccc2[nH]1,GI50,HCC 2998; read-out: GI50,1.63 µM
same,CC50,HCC 2998; [1],6.29 µM
same,TGI,HCC 2998; read-out: TGI,3.2 µM
same,GI50,HCC 2998; read-out: pGI50 (converted),1.62 µM
same,CC50,HCC 2998; [2],6.31 µM
same,TGI,HCC 2998; read-out: pTGI (converted),3.16 µM
same,GI50,MDA-MB-435; read-out: GI50,0.265 µM
same,TGI,MDA-MB-435; read-out: TGI,0.842 µM
same,GI50,MDA-MB-435; read-out: pGI50 (converted),0.263 µM
same,TGI,MDA-MB-435; read-out: pTGI (converted),0.851 µM
same,GI50,Malme-3M; read-out: GI50,0.762 µM
same,TGI,Malme-3M; read-out: TGI,2.94 µM
same,GI50,Malme-3M; read-out: pGI50 (converted),0.759 µM
same,TGI,Malme-3M; read-out: pTGI (converted),2.95 µM
same,GI50,786-0; read-out: GI50,1.59 µM
same,LC50,786-0; read-out: LC50,5.92 µM
same,TGI,786-0; read-out: TGI,3.06 µM
same,GI50,786-0; read-out: pGI50 (converted),1.58 µM
same,LC50,786-0; read-out: pLC50 (converted),5.89 µM
same,TGI,786-0; read-out: pTGI (converted),3.09 µM
same,GI50,CAKI-1; read-out: GI50,1.45 µM
same,TGI,CAKI-1; read-out: TGI,3.44 µM
same,GI50,CAKI-1; read-out: pGI50 (converted),1.45 µM
same,TGI,CAKI-1; read-out: pTGI (converted),3.47 µM
same,GI50,HT-29; read-out: GI50,0.362 µM
same,CC50,HT-29; [1],> 100 µM
same,TGI,HT-29; read-out: TGI,1.81 µM
same,GI50,HT-29; read-out: pGI50 (converted),0.363 µM
same,CC50,HT-29; [2],> 100 µM
same,TGI,HT-29; read-out: pTGI (converted),1.82 µM
same,GI50,SK-OV-3; read-out: GI50,1.86 µM
same,LC50,SK-OV-3; read-out: LC50,7.28 µM
same,TGI,SK-OV-3; read-out: TGI,3.68 µM
same,GI50,SK-OV-3; read-out: pGI50 (converted),1.86 µM
same,LC50,SK-OV-3; read-out: pLC50 (converted),7.24 µM
same,TGI,SK-OV-3; read-out: pTGI (converted),3.72 µM
same,GI50,HOP-62; read-out: GI50,0.576 µM
same,CC50,HOP-62; [1],6.16 µM
same,TGI,HOP-62; read-out: TGI,2.12 µM
same,GI50,HOP-62; read-out: pGI50 (converted),0.575 µM
same,CC50,HOP-62; [2],6.17 µM
same,TGI,HOP-62; read-out: pTGI (converted),2.14 µM
same,GI50,SK-MEL-2; read-out: GI50,1.76 µM
same,CC50,SK-MEL-2; [1],> 100 µM
same,TGI,SK-MEL-2; read-out: TGI,6.67 µM
same,GI50,SK-MEL-2; read-out: pGI50 (converted),1.78 µM
same,CC50,SK-MEL-2; [2],> 100 µM
same,TGI,SK-MEL-2; read-out: pTGI (converted),6.61 µM
same,GI50,RPMI-8226; read-out: GI50,0.352 µM
same,CC50,RPMI-8226; [1],> 100 µM
same,TGI,RPMI-8226; read-out: TGI,1.76 µM
same,GI50,RPMI-8226; read-out: pGI50 (converted),0.355 µM
same,CC50,RPMI-8226; [2],> 100 µM
same,TGI,RPMI-8226; read-out: pTGI (converted),1.78 µM
same,GI50,DU-145; read-out: GI50,1.2 µM
same,CC50,DU-145; [1],5.02 µM
same,TGI,DU-145; read-out: TGI,2.46 µM
same,GI50,DU-145; read-out: pGI50 (converted),1.2 µM
same,CC50,DU-145; [2],5.01 µM
same,TGI,DU-145; read-out: pTGI (converted),2.45 µM
same,GI50,KM12; read-out: GI50,1.16 µM
same,CC50,KM12; [1],7.7 µM
same,TGI,KM12; read-out: TGI,2.99 µM
same,GI50,KM12; read-out: pGI50 (converted),1.15 µM
same,CC50,KM12; [2],7.76 µM
same,TGI,KM12; read-out: pTGI (converted),3.02 µM
same,GI50,SW-620; read-out: GI50,0.204 µM
same,CC50,SW-620; [1],2.48 µM
same,TGI,SW-620; read-out: TGI,0.545 µM
same,GI50,SW-620; read-out: pGI50 (converted),0.204 µM
same,CC50,SW-620; [2],2.51 µM
same,TGI,SW-620; read-out: pTGI (converted),0.55 µM
same,inhibition of growth at 10 µM,IGROV-1,≤ 32%
same,GI50,T47D; read-out: GI50,0.753 µM
same,LC50 (concentration giving 50% net cell kill),T47D; read-out: LC50,7.06 µM
same,TGI,T47D; read-out: TGI,2.51 µM
same,GI50,T47D; read-out: pGI50 (converted),0.759 µM
same,LC50 (concentration giving 50% net cell kill),T47D; read-out: pLC50 (converted),7.08 µM
same,TGI,T47D; read-out: pTGI (converted),2.51 µM
same,GI50,SNB-75; read-out: GI50,1.96 µM
same,CC50,SNB-75; [1],17.1 µM
same,TGI,SNB-75; read-out: TGI,4.65 µM
same,GI50,SNB-75; read-out: pGI50 (converted),1.95 µM
same,CC50,SNB-75; [2],17 µM
same,TGI,SNB-75; read-out: pTGI (converted),4.68 µM
same,GI50,U-251; read-out: GI50,1.28 µM
same,CC50,U-251; [1],5.34 µM
same,TGI,U-251; read-out: TGI,2.61 µM
same,GI50,U-251; read-out: pGI50 (converted),1.29 µM
same,CC50,U-251; [2],5.37 µM
same,TGI,U-251; read-out: pTGI (converted),2.63 µM
same,GI50,NCI-H460; read-out: GI50,0.766 µM
same,CC50,NCI-H460; [1],5.21 µM
same,TGI,NCI-H460; read-out: TGI,2.17 µM
same,GI50,NCI-H460; read-out: pGI50 (converted),0.759 µM
same,CC50,NCI-H460; [2],5.25 µM
same,TGI,NCI-H460; read-out: pTGI (converted),2.19 µM
